The target of one data set is rhPSMA (Homo sapiens, UniProt Q04609). The experiment in a line: PSMA enzyme inhibition assay. It counts as biochemical.
The test system of a further data set is LNCaP (PSMA+) tumors. The experiment in a line: In vivo imaging and biodistribution, LNCaP xenograft. Particulars: for ex vivo tissue biodistribution: 72 h postinjection, 17 nmol/kg; for whole body fluorescence signal over time: LNCaP model, 17 nmol/kg tail vein, 1–72 h. Also on record: species or system mouse. The method in brief:
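Male athymic nu/nu mice (5 weeks old) carried subcutaneous LNCaP (5 × 10^6 cells) or DU145 (1 × 10^6 cells) flank tumours in 1:1 HBSS/Matrigel, grown to 100–150 mm3. Each received one tail-vein injection of 17 nmol/kg in 1% DMSO/99% saline (n = 3). Whole-body imaging ran at 1, 4, 24, 48 and 72 h (ex 685, em 800 nm). At 72 h, tumours, liver, kidney, heart and blood were excised, rinsed, weighed and imaged ex vivo, and mean AFU/mg was calculated.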

The next data set has as its system DU145 (PSMA−) tumors. Put plainly: In vivo imaging and biodistribution, DU145 xenograft. Also on record: species or system mouse. The following applies: DU145 model, 17 nmol/kg tail vein, 1–72 h.
The nature of data set [1]: Pharmacokinetic profile in rats. Particulars: rat; for presence in plasma over time: single IV 0.1 μmol/kg.
The target of the next data set is human TTR (Homo sapiens, UniProt P02766). The experiment in a line: Fluorescence polarization. The format is binding. A general note: In fluorescence polarisation assays a small probe gives low polarisation when free and higher when bound to something large.
The target in a further data set is TTR in human serum (Homo sapiens, UniProt P02766). The experiment in a line: Fluorescent probe exclusion. The format is binding. The following applies: for TTR occupancy: 10 μM ligand, human serum (TTR ∼5 μM), after 3 h relative to probe alone.
Data set [2] has as its target Cathepsin B from human liver (Homo sapiens, UniProt P07858). The experiment in a line: MMAE release following cathepsin B cleavage. The format is in vitro ADME. Particulars: 20 μM compound, cathepsin B 100 nM, pH 5.5, 37 °C, within 15 min. An outline of the steps:
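Human liver cathepsin B was activated for 15 min at ambient temperature in 25 mM sodium acetate, 1 mM EDTA and 9.2 mM DTT, pH 5.5. It was then used at 100 nM with 20 μM substrate in 25 mM sodium acetate/1 mM EDTA, pH 5.5, at 37 °C. Aliquots taken at 0, 15, 30 min, 1 h and 2 h were quenched in acidified acetonitrile–water, chilled and centrifuged. Free MMAE was quantified by HPLC-UV at 210 nm, and its identity was confirmed by LC–MS/MS.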

A word on the Ki: it is a dissociation constant, usually derived from enzyme kinetics or from competition with a known ligand. What is called Kd is the free concentration of one partner at which half of the binding sites on the other are occupied at equilibrium, for simple one-to-one binding.

Sequence of rhPSMA (Q04609 whole entry): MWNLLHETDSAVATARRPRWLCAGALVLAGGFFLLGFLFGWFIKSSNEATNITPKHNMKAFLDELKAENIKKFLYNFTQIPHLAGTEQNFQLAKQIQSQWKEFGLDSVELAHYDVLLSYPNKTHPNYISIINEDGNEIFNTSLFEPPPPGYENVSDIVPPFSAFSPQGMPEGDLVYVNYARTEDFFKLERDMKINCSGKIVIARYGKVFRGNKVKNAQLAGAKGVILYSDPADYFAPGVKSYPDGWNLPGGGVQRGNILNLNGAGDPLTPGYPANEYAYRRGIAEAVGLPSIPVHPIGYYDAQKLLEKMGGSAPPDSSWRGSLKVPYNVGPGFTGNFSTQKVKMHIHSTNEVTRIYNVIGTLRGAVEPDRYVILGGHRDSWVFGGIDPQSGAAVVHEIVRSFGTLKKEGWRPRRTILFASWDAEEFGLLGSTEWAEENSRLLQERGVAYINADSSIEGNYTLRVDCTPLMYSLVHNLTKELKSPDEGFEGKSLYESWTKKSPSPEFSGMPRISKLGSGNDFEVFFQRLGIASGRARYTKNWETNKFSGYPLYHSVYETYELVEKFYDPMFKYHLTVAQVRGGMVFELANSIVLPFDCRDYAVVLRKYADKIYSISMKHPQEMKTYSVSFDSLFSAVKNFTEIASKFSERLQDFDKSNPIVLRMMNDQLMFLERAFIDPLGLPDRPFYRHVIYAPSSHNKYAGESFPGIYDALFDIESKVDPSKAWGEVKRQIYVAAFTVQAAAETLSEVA

In turn, `C#CC[C@H](NC(=O)CCCCC[N+]1=C(C=CC2=CC(=CC=C3N(C)c4ccc(S(=O)(=O)O)cc4C3(C)C)CCC2)C(C)(C)c2cc(S(=O)(=O)[O-])ccc21)C(=O)NCCCCCC(=O)NCCCC[C@H](NC(=O)N[C@@H](CCC(=O)O)C(=O)O)C(=O)O` [BFM1] had a Ki on rhPSMA (Ki on PSMA, absence of TTR) of 20.7 nM. Also, the “ex vivo tissue biodistribution” value in the data set on LNCaP (PSMA+) tumors is “accumulated predominantly in PSMA expressing LNCaP tumors, with no substantial fluorescence activity in other tissues except kidneys”. Moreover, the “whole body fluorescence signal over time” value is “significantly reduced at 4 h postinjection and reduced to the background level at 24 h” in the data set with LNCaP (PSMA+) tumors; “significantly reduced at 4 h postinjection and reduced to the background level at 24 h” in the data set with DU145 (PSMA−) tumors. In data set [1], the “presence in plasma over time” value was “no measurable amount of BFM1 after 4 h”.

At human TTR, `Cc1n[nH]c(C)c1CCCOc1cc(OCCCCCCNCCOCCn2cc(C[C@H](NC(=O)CCCCC[N+]3=C(C=CC4=CC(=CC=C5N(C)c6ccc(S(=O)(=O)O)cc6C5(C)C)CCC4)C(C)(C)c4cc(S(=O)(=O)[O-])ccc43)C(=O)NCCCCCC(=O)NCCCC[C@H](NC(=O)N[C@@H](CCC(=O)O)C(=O)O)C(=O)O)nn2)cc(C(=O)O)c1` [TFM1] had a Kd of 374 nM. For the same compound, the TTR occupancy on TTR in human serum was found to be 57.6 ± 1.9%. Besides, at rhPSMA (Ki on PSMA in the presence of TTR, 1 μM TTR), the inhibitory constant (Ki) was 33.8 nM. The compound further returned a Ki on rhPSMA (Ki on PSMA, absence of TTR) of 32.8 nM. In the data set with LNCaP (PSMA+) tumors, the “ex vivo tissue biodistribution” value is recorded as “accumulated predominantly in PSMA expressing LNCaP tumors, with no substantial fluorescence activity in other tissues except kidneys”; the “whole body fluorescence signal over time” value is “maintained a very high fluorescence signal at 4 h and the signal was maintained for up to 48 h postinjection”. For the same compound, in the data set with LNCaP (PSMA+) tumors (excised tumors, 72 h), the “fold enhanced uptake in LNCaP compared to BFM1” value was around 3 fold and the “fold higher fluorescent signal in LNCaP compared to DU145 tumors” value is reported as around 7 fold. For the same compound, in the data set with DU145 (PSMA−) tumors, the “whole body fluorescence signal over time” value was “maintained a very high fluorescence signal at 4 h and the signal was maintained for up to 48 h postinjection”. For the same compound, in data set [1] (IV 0.1 μmol/kg), the “fold higher MRT compared to BFM1” value is around 16 fold and the “fold increase in t1/2 compared to BFM1” value is around 6.6 fold. Also, the “presence in plasma over time” value in data set [1] was “still present even after 24 h”.

Take `CC[C@H](C)[C@@H]([C@@H](CC(=O)N1CCC[C@H]1[C@H](OC)[C@@H](C)C(=O)N[C@H](C)[C@@H](O)c1ccccc1)OC)N(C)C(=O)[C@@H](NC(=O)[C@H](C(C)C)N(C)C(=O)OCc1ccc(NC(=O)[C@H](CCCNC(N)=O)NC(=O)[C@@H](NC(=O)CCCCCN2C(=O)CC(SCCC(=O)N[C@@H](Cc3cn(CCOCCNCCCCCCOc4cc(OCCCc5c(C)n[nH]c5C)cc(C(=O)O)c4)nn3)C(=O)NCCCCCC(=O)NCCCC[C@H](NC(=O)N[C@@H](CCC(=O)O)C(=O)O)C(=O)O)C2=O)C(C)C)cc1)C(C)C` (stereo partly shown) [TFM2]: in data set [2], the MMAE release was determined as 98%.

Regarding `Cc1n[nH]c(C)c1CCCOc1cc(OCCCCCCN)cc(C(=O)O)c1` [ligand 2], the Kd at human TTR was 48.9 nM. Besides, the receptor occupancy at 10 µM on TTR in human serum (read-out: TTR occupancy) stood at 80.4 ± 0.7%.

`C#CCC(N)C(=O)NCCCCCC(=O)NCCCCC(NC(=O)NC(CCC(=O)O)C(=O)O)C(=O)O` (stereo not shown) [ligand 22]: at rhPSMA (Ki on PSMA, absence of TTR), the affinity corresponds to a Ki of 9.5 nM.

As to `O=C(O)c1ccc2nc(-c3cc(Cl)cc(Cl)c3)oc2c1` [tafamidis, reference compound], the TTR occupancy at TTR in human serum is reported as 50.8 ± 2.0%.

The values above are taken from PMC6607395 (Molecular Pharmaceutics, 2019).
